Source: PubChem (several laboratories)
SENP8 block-1: blocks human SENP8 cleavage of Nedd8 substrate; Q96LD8; recombinant SENP8, Nedd8 substrate fluorescence; inhibition, % at 20 µM; 360,000 compounds, 0.64% hits; AID 602440; in the data active = inhibition mostly above about 40%, no sharp cut-off; inactive = mostly below about 27%
SENP1 inh: inhibitors of human SENP1 SUMO protease catalytic domain; Q9P0U3; recombinant SENP1 catalytic domain, CyPet-SUMO1-YPet FRET cleavage; inhibition, % at 10 µM; 360,000 compounds, 0.21% hits; AID 624204;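 active = inhibition at least 30% at 10 µM, raw YFP signal under a set limit, fluorescence ratio 0.5 to 1.5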;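 note: 0% = enzyme with DMSO and 100% = no enzyme wells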
Target sequence (Q9P0U3 419-644 limits assumed): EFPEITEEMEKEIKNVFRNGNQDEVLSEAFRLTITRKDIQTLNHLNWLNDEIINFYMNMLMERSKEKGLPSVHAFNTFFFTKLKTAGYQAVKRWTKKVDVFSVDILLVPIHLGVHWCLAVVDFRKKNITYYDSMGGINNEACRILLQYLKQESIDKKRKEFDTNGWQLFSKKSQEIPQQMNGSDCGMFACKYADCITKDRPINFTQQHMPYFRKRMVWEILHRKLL
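Assay system: hSENP1 catalytic domain, recombinant. Amount: SENP1 enzyme, 20 pM final. Schedule: 50 min reaction, RT, dark. Technique: FRET, CFP and YFP emission. Control set: no-enzyme wells low, DMSO-plus-enzyme wells high control.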
SENP8 block-2: blocks the human protease SENP8 | 330,000 compounds, 1.2% hits | inhibition, % at 10 µM | AID 2540 | purified SENP8, Z-RLRGG-aminoluciferin cleavage, luminescence; in the data active = inhibition above about 50%
SENP6 inh: blocks the human protease SENP6. Q9GZR1. Recombinant SENP6 catalytic domain, aminoluciferin luminescence. inhibition, % at 10 µM. 330,000 compounds, 1.8% hits;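 active = inhibition above about 50% at the single tested dose, limit read from the data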;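 note: plate controls were DMSO wells with enzyme for no effect and DMSO wells lacking enzyme for full effect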
Target sequence (Q9GZR1 628-1112 limits assumed): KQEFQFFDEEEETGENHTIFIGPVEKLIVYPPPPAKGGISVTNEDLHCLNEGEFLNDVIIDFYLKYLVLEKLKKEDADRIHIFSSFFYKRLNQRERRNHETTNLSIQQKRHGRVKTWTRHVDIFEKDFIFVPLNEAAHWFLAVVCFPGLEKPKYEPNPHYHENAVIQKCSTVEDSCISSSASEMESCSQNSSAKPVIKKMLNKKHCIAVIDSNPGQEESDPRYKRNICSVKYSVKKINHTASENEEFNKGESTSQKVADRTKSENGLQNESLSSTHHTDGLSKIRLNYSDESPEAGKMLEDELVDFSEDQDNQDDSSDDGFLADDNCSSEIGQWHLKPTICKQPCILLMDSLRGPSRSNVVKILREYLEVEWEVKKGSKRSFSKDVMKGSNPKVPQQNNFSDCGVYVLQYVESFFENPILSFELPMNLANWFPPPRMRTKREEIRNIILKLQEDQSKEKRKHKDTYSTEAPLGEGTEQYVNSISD
UCH37 DUB inh: inhibitors of human deubiquitinating enzyme UCH37. Q9Y5K5. purified proteasome/UCH37, Ub-AMC cleavage fluorescence. inhibition, % (no concentration beside the values). 330,000 compounds, 0.33% hits;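 active = mean inhibition over replicate wells above about 20%, limit read from the data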;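 note: 0% = compound-free wells with enzyme and 100% = wells lacking proteasome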
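Material: human UCH37 enzyme supplied as purified proteasome complex / Amount: 0.15 nM proteasome as dispensed / Buffer or medium: pH 7.4 Tris-HCl (50 mM) with ovalbumin, ATP-MgCl2, DTT / Times: preincubation 30 min, reaction 25 min, room temperature / Technique: AMC fluorescence from Ub-AMC cleavage, excitation 355 nm, emission 460 nm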
SENP7 inh: inhibitors of human SENP7 protease; recombinant SENP7, Z-RLRGG-aminoluciferin luminescence, 40 min; inhibition, % at 5 µM; 330,000 compounds, 1.5% hits; Q9BQF6;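 active = inhibition above about 50% at the single test dose, limit read from the data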;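 note: plate controls were DMSO with enzyme for no effect and no enzyme buffer wells for full effect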
SENP8 conf: confirmation of human SENP8 protease inhibitors; shares compounds with SENP7 inh; Recombinant SENP8, Z-RLRGG-aminoluciferin luminescence, 60 min; inhibition, % at 12.5 µM; 6,200 compounds, 40% hits;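 active = mean inhibition across replicates above about 50%, limit read from the data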
SENP6 confirm: confirmation of human SENP6 protease inhibitors. AID 488915. inhibition, % at 12.5 µM. recombinant SENP6, Z-RLRGG-aminoluciferin luminescence. shares compounds with SENP7 inh. 6,200 compounds, 58% hits
SENP7 confirm: human SENP7 inhibition, confirmed; shares compounds with SENP7 inh; recombinant SENP7, Z-RLRGG-aminoluciferin luminescence, 40 min; inhibition, % at 12.5 µM; 6,200 compounds, 69% hits
Casp3 select: selectivity test for SENP inhibitors: human caspase-3 inhibition; shares compounds with SENP7 inh; purified caspase-3, Z-DEVD-aminoluciferin luminescence, 60 min; inhibition, % at 12.5 µM; 6,200 compounds, 60% hits; AID 488918;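 active = mean inhibition above about 50%, limit read from the data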;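 note: plate controls were enzyme with DMSO for no effect and wells without caspase-3 for full effect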
Luc interf: interferes with luciferase luminescence in SENP counter-screen | shares compounds with SENP7 inh | Pre-incubated SENP8/Z-RLRGG-aminoluciferin, luciferase luminescence interference | inhibition, % at 12.5 µM | 6,200 compounds, 39% hits;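 active = mean inhibition above about 50% when retested at one dose, limit read from the data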;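 note: plate controls were DMSO wells with completed reaction for no effect and substrate without enzyme for full effect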
* hit, by the source's call. Hits are enriched below; roughly 2.6% of the tested compounds scored in any of these assays.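 Rule for the calls, unless noted: active = mean inhibition above about 50% in the one-dose retest (limit read from the data); inactive = the rest.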

Screening CCCOc1ccc(C2/C(=C(/O)c3ccccc3)C(=O)C(=O)N2CCCN(C)C)cc1OC (centres undefined) returned SENP8 block-1 7.7, SENP1 inh 0.4, SENP8 block-2 1.9, SENP6 inh -9.1, UCH37 DUB inh 4.3 and SENP7 inh -3.7.
For O=C(O)c1ccc(COc2ccc3c4c(c(=O)oc3c2)CCC4)o1 the results were SENP8 block-1 -192.7, SENP1 inh -2.2, SENP8 block-2 91.0*, SENP6 inh 81.9*, UCH37 DUB inh -74.6, SENP7 inh 93.0*, SENP8 conf 94.5*, SENP6 confirm 94.9*, SENP7 confirm 99.6*, Casp3 select 65.0* and Luc interf 93.8*.
Clc1ccc(Cn2ncc3c(N4CCCCC4)ncnc32)cc1 was read as SENP8 block-1 8.4, SENP1 inh -5.3, SENP8 block-2 3.8, SENP6 inh -16.4, UCH37 DUB inh 3.5 and SENP7 inh 7.4.
For COCCCNC(=O)c1c(N)n(N=Cc2cccnc2)c2nc3ccccc3nc12 the results were UCH37 DUB inh -48.7.
`CCCN1CCN(C(=O)c2noc3c2COc2ccc(C)cc2-3)CC1` gave SENP8 block-1 -109.9, SENP1 inh 1.6, SENP8 block-2 29.3, SENP6 inh 40.3, UCH37 DUB inh 6.1 and SENP7 inh 10.7.
Fc1ccc(-c2csc(Nc3ccccn3)n2)c(F)c1 was read as SENP8 block-1 -2.8, SENP1 inh 1.2, SENP8 block-2 86.9*, SENP6 inh 86.5*, UCH37 DUB inh 1.8, SENP7 inh 86.0*, SENP8 conf 72.5*, SENP6 confirm 87.3*, SENP7 confirm 99.2*, Casp3 select 67.6* and Luc interf 47.2.
`COC(=O)Nc1nnc(-c2ccccc2Cl)s1` gave SENP8 block-1 -138.6, SENP1 inh -2.5, SENP8 block-2 49.8, SENP6 inh 75.7*, UCH37 DUB inh -9.7, SENP7 inh 71.7*, SENP8 conf 56.9*, SENP6 confirm 55.7*, SENP7 confirm 83.3*, Casp3 select 49.5 and Luc interf 23.2.
`O=[N+]([O-])c1cccc(/C=N/Nc2ccccn2)c1` gave SENP8 block-1 24.4, SENP1 inh 1.9, SENP8 block-2 26.2, SENP6 inh 55.8*, SENP7 inh 54.5*, SENP8 conf -1.9, SENP6 confirm -5.3, SENP7 confirm 73.7*, Casp3 select 17.0 and Luc interf -1.8.
`CCCOc1cccc(-c2cc(C(=O)NN=Cc3cccnc3)c3ccccc3n2)c1` gave UCH37 DUB inh 1.1.
For Cc1ccc(SCCC(=O)Nc2ccccc2Br)cc1 the results were SENP8 block-1 5.3, SENP1 inh 3.4, SENP8 block-2 39.0, SENP6 inh 58.4*, UCH37 DUB inh 2.9, SENP7 inh 37.7, SENP8 conf 49.2, SENP6 confirm 43.8, SENP7 confirm 77.6*, Casp3 select 48.3 and Luc interf 51.3*.
For COCn1c(-c2ccc(OC)cc2)nc2ccccc21 the results were SENP8 block-1 -15.1, SENP1 inh 1.1, SENP8 block-2 25.8, SENP6 inh 58.7*, UCH37 DUB inh -0.7, SENP7 inh 53.1*, SENP8 conf 55.2*, SENP6 confirm 53.1*, SENP7 confirm 86.1*, Casp3 select 81.1* and Luc interf 63.3*.
C/C(=N\NC(=O)c1cccc(Cl)c1)C1C(=O)c2ccccc2C1=O was read as SENP8 block-1 26.1, SENP1 inh -55.5, SENP8 block-2 91.7*, SENP6 inh 96.9*, SENP7 inh 73.7*, SENP8 conf 4.8, SENP6 confirm 96.6*, SENP7 confirm 101.3*, Casp3 select 87.7* and Luc interf 80.6*.
For CS(=O)(=O)Cc1ccc(C(=O)Nc2cccc(-c3nc4ccccc4[nH]3)c2)cc1 the results were SENP8 block-1 5.2, SENP1 inh -1.7, SENP8 block-2 50.4*, SENP6 inh 78.5*, UCH37 DUB inh 4.2, SENP7 inh 66.9*, SENP8 conf 59.2*, SENP6 confirm 56.7*, SENP7 confirm 81.4*, Casp3 select 62.2* and Luc interf 22.6.
Screening C=CCn1c(CSc2nc3ccccc3s2)nnc1SCC(=O)NCCN1CCOCC1 returned SENP8 block-1 10.9, SENP1 inh 0.9, SENP8 block-2 -1.8, SENP6 inh 0.0, UCH37 DUB inh 1.1 and SENP7 inh -4.9.
O=C(O)c1cccc(Nc2ncnc3ccccc23)c1 was read as SENP8 block-1 -5.9, SENP1 inh 0.3, SENP8 block-2 58.6*, SENP6 inh 67.8*, UCH37 DUB inh 3.0, SENP7 inh -3.3, SENP8 conf 70.2*, SENP6 confirm 63.6*, SENP7 confirm 84.9*, Casp3 select 35.5 and Luc interf 68.1*.
`CCn1nc(C)c(C=NNC(=O)CSc2ccccn2)c1C` gave UCH37 DUB inh 7.9.
For COc1ccc(N2Cc3ccccc3C2=O)cc1 the results were SENP8 block-1 -82.6, SENP1 inh 1.5, SENP8 block-2 77.9*, SENP6 inh 87.1*, UCH37 DUB inh -2.2, SENP7 inh 92.8*, SENP8 conf 86.0*, SENP6 confirm 87.0*, SENP7 confirm 98.0*, Casp3 select 94.4* and Luc interf 81.6*.
`Cc1ccc(NC(=O)CC2S/C(=N/N=Cc3ccco3)NC2=O)cc1Cl` (centres undefined) gave UCH37 DUB inh 5.1.
For O=C1NC(=Nc2ccccc2Cl)S/C1=C\c1cccc([N+](=O)[O-])c1O the results were SENP8 block-1 47.9*, SENP1 inh 58.4*, SENP8 block-2 86.0*, SENP6 inh 92.7*, SENP7 inh 8.7, SENP8 conf 89.8*, SENP6 confirm 92.0*, SENP7 confirm 79.0*, Casp3 select 52.0* and Luc interf 81.2*.
Screening C/C(=N\OC(=O)NC(C)C)c1sc(-c2ccc(Cl)cc2)nc1C returned SENP8 block-1 -27.4, SENP1 inh 1.3, SENP8 block-2 11.1, SENP6 inh 35.2, SENP7 inh 59.1*, SENP8 conf 53.0*, SENP6 confirm 59.5*, SENP7 confirm 84.2*, Casp3 select 74.4* and Luc interf 51.0*.
`O=C1CC(/C=C/c2ccccc2)=Nc2ccccc2N1` gave SENP8 block-1 -46.3, SENP1 inh -24.4, SENP8 block-2 46.9, SENP6 inh 66.7*, UCH37 DUB inh 3.3, SENP7 inh 49.6, SENP8 conf 46.4, SENP6 confirm 44.3, SENP7 confirm 55.9*, Casp3 select 33.1 and Luc interf 6.3.
